Assay results from ChEMBL document CHEMBL4732269, “Design, Synthesis, and Biological Evaluation of Imidazopyridines as PD-1/PD-L1 Antagonists” (ACS Med Chem Lett, 2021).
The source made the active and inactive calls. The rule behind the calls is not given here.

Assays:
Format in all cases: protein-complex assay
[1] = biological target: T1, Programmed cell death protein 1/Programmed cell death 1 ligand 1 (Homo sapiens, UniProt Q15116+Q9NZQ7); test: Antagonist activity at PD1/PD-L1 (unknown origin) assessed as disruption of PD-1/PD-L1 complex by measuring PD-L1 dimerization at 50 uM measured after 2 hrs by HTRF assay
[2] = biological target: T2, Programmed cell death protein 1/Programmed cell death 1 ligand 1 (Homo sapiens, UniProt Q9NZQ7); test: Antagonist activity at PD1/PD-L1 (unknown origin) assessed as disruption of PD-1/PD-L1 complex by measuring PD-L1 dimerization measured after 2 hrs by HTRF assay
How it was run: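 PD-1/PD-L1 binding measured by HTRF with a commercial kit following the kit protocol, at 20 μL final volume. Each compound was run as its own dilution series, and plates were incubated 2 h at RT before the TR-FRET read. Signals were background-subtracted on the negative control and normalized to the positive control. Averaged data were fitted with a normalized Hill equation to give the IC50.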

[3] = biological target: T1, Programmed cell death protein 1/Programmed cell death 1 ligand 1; test: Antagonist activity at PD1/PD-L1 (unknown origin) assessed as disruption of PD-1/PD-L1 complex by measuring PD-L1 dimerization by 1H-NMR analysis; details: filed as antagonist
How it was run: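 PD-L1 was expressed in E. coli BL21 (DE3) as inclusion bodies, then refolded by drop-wise dilution into 0.1 M Tris pH 8.0, 1 M L-Arg HCl, 2 mM EDTA, and 0.25 mM each of oxidized and reduced glutathione. It was dialyzed against 10 mM Tris pH 8.0 with 20 mM NaCl. Final size-exclusion chromatography was run in PBS pH 7.4 for NMR.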

[4] = biological target: T2, Programmed cell death protein 1/Programmed cell death 1 ligand 1; test: Antagonist activity at human PD1/PD-L1 preincubated with PD-L1 for 1 hr followed by incubation with PD1 for 1 hr by ELISA
[5] = biological target: T1, Programmed cell death protein 1/Programmed cell death 1 ligand 1; test: Antagonist activity at PD1/PD-L1 (unknown origin)
[6] = biological target: T1, Programmed cell death protein 1/Programmed cell death 1 ligand 1; test: Antagonist activity at human PD1/PD-L1

T2 sequence (Q15116 whole entry): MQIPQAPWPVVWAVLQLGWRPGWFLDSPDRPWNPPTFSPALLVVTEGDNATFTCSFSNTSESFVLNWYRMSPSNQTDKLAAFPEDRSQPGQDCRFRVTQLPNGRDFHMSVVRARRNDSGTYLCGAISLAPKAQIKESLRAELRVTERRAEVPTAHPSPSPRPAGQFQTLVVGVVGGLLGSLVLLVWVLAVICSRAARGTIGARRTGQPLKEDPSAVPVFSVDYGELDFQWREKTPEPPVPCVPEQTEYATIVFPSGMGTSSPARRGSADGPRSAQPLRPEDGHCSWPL
T2 sequence (Q9NZQ7 whole entry): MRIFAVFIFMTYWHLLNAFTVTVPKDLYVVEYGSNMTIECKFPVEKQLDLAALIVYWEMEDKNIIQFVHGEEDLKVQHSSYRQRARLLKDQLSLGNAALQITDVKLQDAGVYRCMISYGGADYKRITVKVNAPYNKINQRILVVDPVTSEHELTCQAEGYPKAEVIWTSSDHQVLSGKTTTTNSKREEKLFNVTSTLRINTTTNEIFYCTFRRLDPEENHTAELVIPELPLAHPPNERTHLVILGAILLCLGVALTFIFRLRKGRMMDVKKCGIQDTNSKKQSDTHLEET
T1 sequence (Q15116 whole entry): as the sequence (Q15116 whole entry) above
T1 sequence (Q9NZQ7 whole entry): as the sequence (Q9NZQ7 whole entry) above

Q: Which results are given for `Cc1c(COc2ccc3nc(CN)c(NCCc4ccccc4)n3c2)cccc1-c1ccccc1`?
A: Activity ([1]; filed as antagonist): Active; IC50 [2]: 16.8 µM; Activity [3]: Active

Q: `Cc1c(COc2ccc3nc(CN)c(NCCc4ccccc4)n3c2)cccc1-c1ccc(F)cc1` was tested. Which Activity [1] did it give?
A: The Activity was “inactive”.

Q: With `Cc1c(COc2ccc3nc(CN)c(NCc4ccccc4)n3c2)cccc1-c1ccc2c(c1)OCCO2` as the compound, how does the Activity ([1]; filed as antagonist) read?
A: Its Activity is “Active”.

Q: What about the IC50 [2] of the same compound?
A: The IC50 was 22.9 µM.

Q: For `Cc1c(COc2ccc3nc(CN)c(NCc4cccc(C#N)c4)n3c2)cccc1-c1ccc(F)cc1`, which Activity [1] is on record?
A: The Activity was “inactive”.

Q: How did the Activity [1] turn out when `Cc1c(COc2ccc3nc([C@H](N)CO)c(NCc4ccccc4)n3c2)cccc1-c1ccccc1` was run?
A: The Activity was “inactive”.

Q: With `N#Cc1cncc(COc2cc(O[C@H]3CCc4c(-c5ccccc5F)cccc43)c(Cl)cc2CN2CC[C@@H](O)C2)c1` as the compound, how does the IC50 [4] read?
A: The IC50 was less than 0.1 µM.

Q: With `CC(O)C(NC(=O)NC(CC(N)=O)c1nc(C(N)CO)no1)C(=O)O` (stereo not drawn) as the compound, how does the IC50 [5] read?
A: Its IC50 is 5000 µM.

Q: With `Cc1c(COc2ccc3nc([C@@H](N)CO)c(NCc4ccccc4)n3c2)cccc1-c1ccccc1` as the compound, how does the Activity [1] read?
A: The Activity was “inactive”.

Q: With `Cc1c(Oc2ccc3nc(CN)c(NCc4ccccc4)n3c2)cccc1-c1ccccc1` as the compound, how does the Activity ([1]; filed as antagonist) read?
A: The Activity was “Active”.

Q: What about the Activity [3] of the same compound?
A: Its Activity is “Active”.

Q: How did the IC50 [6] turn out when `Cc1c(-c2ccccc2)cccc1-c1nc2c(s1)CNCC2` was run?
A: Its IC50 is no more than 0.1 µM.

Q: For `Cc1c(COc2ccc3nc(CN)c(NC(C)c4ccccc4)n3c2)cccc1-c1ccccc1` (stereo not drawn), which Activity ([1]; filed as antagonist) is on record?
A: Its Activity is “Active”.

Q: And the IC50 [2]?
A: Its IC50 is 9.33 µM.

Q: And the Activity [3]?
A: Its Activity is “Active”.

Q: With `Cc1c(COc2ccc3nc(CN)c(NCc4ccccc4)n3c2)cccc1-c1ccccc1` as the compound, how does the Activity ([1]; filed as antagonist) read?
A: The Activity was “Active”.

Q: And the IC50 [2]?
A: The IC50 was 10.2 µM.

Q: And the Activity [3]?
A: Its Activity is “Active”.

Q: Which results are given for `Cc1cc2nc(CN)c(NCc3ccccc3)n2cc1OCc1cccc(-c2ccc3c(c2)OCCO3)c1C`?
A: Activity ([1]; filed as antagonist): Active; IC50 [2]: 1.83 µM

Q: `Cc1c(COc2ccc3nc(CN)c(NCc4cccc(-c5nn[nH]n5)c4)n3c2)cccc1-c1ccc(F)cc1` was tested. Which Activity [1] did it give?
A: Its Activity is “inactive”.
